hERG protect – shields human hERG channel from block by proarrhythmic agents; CHO-hERG, FluxOR thallium flux, dofetilide IC70 present; activation (rescue from dofetilide block), less the hit threshold, % at 10 µM; 0.51% of 310,000 active; AID 1511;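 active means activation above the mean of controls blocked by dofetilide plus 5 SD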;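 further: thallium influx through hERG after potassium depolarization seen as dye fluorescence rise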
KCNQ1 inh – inhibitors of human KCNQ1 potassium channel | P51787 | CHO-K1 KCNQ1, FluxOR thallium flux fluorescence; hits give high values | B-score at 10 µM | 1.3% of 310,000 active;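 active means compounds whose thallium flux B-score, printed positive for inhibition, exceeds three library SD while starting fluorescence stays within three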;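 further: channel opened by potassium depolarization with thallium stimulus after 20 min compound exposure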
KCNK9 block – inhibitors of human KCNK9 two-pore domain potassium channel; Q9NPC2; HEK293 KCNK9, FluxOR thallium flux fluorescence; hits give low values; B-score at 10 µM; 1.2% of 310,000 active; AID 488922;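 active means ratio B-score over 3 SD below the library mean, with starting fluorescence within 5 SD of its mean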;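 further: negative B-score means less thallium flux so channel inhibition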
KCNQ1 act – potentiators or activators of human KCNQ1 potassium channel | B-score at 10 µM | 0.35% of 310,000 active | CHO-K1 KCNQ1, thallium flux FluxOR fluorescence; hits give high values | P51787 | AID 2648;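 active means fluorescence ratio B-score, a plate-corrected score, at least three library SD, with initial intensity B-score within 5 SD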
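Assay system: CHO-K1 cells stably expressing KCNQ1. Medium: assay buffer for compound exposure, DMSO matched across wells. Timing: 37 °C overnight plating, 90-min dark dye load, 20-min compound pretreatment. Signal: kinetic FluxOR fluorescence, 10 s baseline plus 110 s post-stimulus.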
KCNK3 inh – human KCNK3 channel inhibition, primary screen. O14649. CHO-KCNK3 thallium flux, FluxOR fluorescence; hits give low values. B-score at 10 µM. 0.84% of 340,000 active;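 active means B-score under library mean minus 4 SD, starting fluorescence ratio at most library mean plus 5 SD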;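 further: more negative B-score means stronger inhibition of thallium flux through KCNK3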
Target sequence (O14649 whole entry, looked up): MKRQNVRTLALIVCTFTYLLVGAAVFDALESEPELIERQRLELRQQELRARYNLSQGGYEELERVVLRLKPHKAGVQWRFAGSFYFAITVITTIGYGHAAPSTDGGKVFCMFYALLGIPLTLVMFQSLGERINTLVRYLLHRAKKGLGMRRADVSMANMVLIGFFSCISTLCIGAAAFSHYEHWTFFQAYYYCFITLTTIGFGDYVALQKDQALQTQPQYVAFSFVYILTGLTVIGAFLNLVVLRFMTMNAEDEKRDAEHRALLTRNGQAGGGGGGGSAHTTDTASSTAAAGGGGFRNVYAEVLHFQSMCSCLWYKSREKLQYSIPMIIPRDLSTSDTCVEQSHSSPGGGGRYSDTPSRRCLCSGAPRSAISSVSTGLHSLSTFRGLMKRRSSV
Cl transport mod – modulators of human KCC2 chloride dependent transport | KCC2 cells, thallium flux FluoZin-2 fluorescence | 2.2% of 190,000 active | Q9H2X9 | B-score of Tl+ flux slope (higher = more flux/activation; lower = inhibition) at 10 µM;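 active means thallium flux slope and its plate-corrected score both differing from the plate sample mean at a set confidence after two filtering rounds, in either direction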;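 further: slope of fluorescence scaled to starting intensity during 10 to 20 s after thallium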
KCNK9 block conf – human KCNK9 inhibitor confirmation | shares compounds with KCNK9 block | HEK293 KCNK9 cells, FluxOR thallium flux fluorescence | inhibition, % at 10 µM | 43% of 4,900 active | AID 492992;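 active means thallium signal inhibited by more than 5 SD of the compound-free buffer control wells, on both duplicate plates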;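 further: 0% = assay buffer control wells without compound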
Kir2-1 spec – selectivity of KCNK9 modulators against mouse Kir2.1 | shares compounds with KCNK9 block | Kir2.1 cells, FluxOR thallium flux fluorescence | inhibition, % at 10 µM | 4% of 4,900 active;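 active means thallium signal drop more than 5 SD beyond the mean of the no-compound control wells, seen in both duplicate plates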;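 further: signal is fluorescence rise after thallium addition divided by baseline fluorescence; plate controls were assay buffer only for no effect and full block by chlorpromazine control for full effect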
KCNK9 uninduced – second check of KCNK9 modulator effects in non-induced HEK293 cells | shares compounds with KCNK9 block | FluxOR thallium flux | inhibition, % at 10 µM | 40% of 4,900 active | AID 492997;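 active means thallium signal drop beyond 5 SD of the untreated control mean, on both duplicate plates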;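 further: plate controls were buffer only IC0 wells for no effect and SID17386958 at its maximal inhibitory level for full effect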
* = called active by the depositor; i = inactive; · = not tested or not shown. The list is not random: actives were taken first. Their share in the collection is about 4.1%.

SMILES | hERG protect | KCNQ1 inh | KCNK9 block | KCNQ1 act | KCNK3 inh | Cl transport mod | KCNK9 block conf | Kir2-1 spec | KCNK9 uninduced
O=c1[nH]c(C2CCN(S(=O)(=O)/C=C/c3ccccc3)CC2)nc2c1nnn2Cc1ccccc1 | -9 | i | i | i | i | · | · | · | ·
Cc1cc2ccc3ccccc3c2cc1CN(C)C | -3 | i | i | i | i | 0.1 | i | 66%* | i
CCOC(=O)C1=C(c2ccccc2)NC(=O)NC1c1ccc(O)c(OCC)c1 (centres undefined) | -12 | i | i | i | i | -0.54 | · | · | ·
O=C(NCC1CC1)c1onc(CSc2ccc(F)cc2)c1C(=O)NCC1CC1 | -3 | i | i | i | i | · | · | · | ·
COc1ccc(-n2nc(C(=O)NCC(=O)N3CCC(C)CC3)c3ccccc3c2=O)cc1Cl | -8 | i | i | i | i | · | i | i | i
O=C(Nc1ccccc1)C(=O)Nc1ccccn1 | -8 | i | i | i | i | · | · | · | ·
O=C(CN1CCN(c2ccccc2)CC1)Nc1ccncc1 | -1 | i | i | i | i | · | · | · | ·
COc1ccccc1NC1=C(Cl)C(=O)N(C2CCCCC2)C1=O | -16 | i | -8.5* | i | i | · | 58%* | i | 29%*
COc1ccc(Cl)cc1Nc1nc(-c2sc(NC(=O)c3ccco3)nc2C)cs1 | -36 | i | -11* | i | i | -0.0059 | i | i | i
CC(C)CNC(=O)c1nn(Cc2ccccc2)c(=O)c2ccccc12 | -3 | i | i | i | i | · | · | · | ·
COc1ccc(OCC(O)CN2CCC(CN3C(=O)c4cccc5cccc(c45)C3=O)CC2)cc1 (centres undefined) | -8 | i | i | i | i | · | · | · | ·
COc1ccccc1NC(=O)CN(c1ccc(C23CC4CC(CC(C4)C2)C3)cc1)S(C)(=O)=O | -11 | i | i | i | i | · | i | i | i
CC(C)(C)C(=O)NC(=S)Nc1sc2c(c1C#N)CCCCC2 | -4 | i | i | i | i | -0.023 | · | · | ·
CCOC(=O)c1c(C)oc2c(CC(=O)c3ccccc3)c(Cl)c(O)c(O)c12 | -9 | i | i | i | i | 0.1 | · | · | ·
COc1cc(O)c(CC=C(C)C)c(O)c1C(=O)CCc1ccc(O)cc1 | -15 | i | -14* | i | i | 0.49 | 32%* | i | 34%*
COc1ccc(C(=O)Nc2cc(OCc3ccccc3)c(Cl)cc2Cl)cc1 | -16 | i | -16* | i | i | · | 58%* | i | i
O=C(CN1CCN(c2cccc(Cl)c2)CC1)NC1CCCc2ccccc21 (centres undefined) | -14 | i | i | i | i | · | i | i | i
CCOc1ccc(CN(C)CC(=O)Nc2cccc3ccccc23)cc1OC | -13 | i | i | i | i | -1.7 | · | · | ·
O=C(/C=C/c1ccccc1Cl)N(Cc1ccc(Cl)cc1)C1CCS(=O)(=O)C1 (centres undefined) | -3 | i | -8.2* | i | i | -1.2 | 55%* | i | 36%*
CC(=O)NCCn1c(C)cc2ccccc21 | -8 | i | i | i | i | 0.29 | · | · | ·
Cc1cc(C)cc(CC2CC(=O)N(c3cc(C)ccc3C)C2=O)c1 (centres undefined) | -3 | i | i | i | i | · | i | i | i
COc1ccccc1C(C)NC(=O)c1ccc(NC(=O)CC2SC(N3CCCC3)=NC2=O)cc1 (centres undefined) | · | · | · | · | i | · | · | · | ·
COc1ccc(-c2csc(Nc3ccccc3)[n+]2Cc2ccccc2)cc1 | -15 | i | -9.4* | i | i | -0.0039 | 46%* | i | 27%*

Compound activity (PubChem BioAssay)
